Pf Dd2 growth: inhibitors of Plasmodium falciparum Dd2 growth | activity change, % at 10 µM | hit rate 2.3% among 94,000 | AID 1159554 | P. falciparum Dd2 growth, SYBR Green, 72 h; active compounds read low; in the data active = activity change below about -80%; inconclusive = no clear call, values can overlap the other calls
T cruzi growth-1: inhibitors of T. cruzi proliferation; inhibition, % at 8.34 µM; hit rate 5.9% among 77,000; T. cruzi beta-gal in NIH3T3, GalScreen luminescence, 90 h; AID 624255;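 active = mean inhibition above about 93%, with at least 55% of replicates each passing it, limit read from the data, passing the limit was not always enough; inconclusive = only one of those two conditions holds; inactive = neither condition holds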
GASC1 inh: blocks human GASC-1 (KDM4C) demethylase activity. Q9H3R0. GST-KDM4C 2-372, H3K9me3 peptide, LANCE TR-FRET. inhibition, % at 12.5 µM. hit rate 0.15% among 96,000. AID 720574;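 active = mean replicate inhibition above about 25%, with at least 55% of replicates also reaching it, limit read from the data, passing the limit was not always enough; inconclusive = only one of those two conditions met; inactive = neither condition met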
Target sequence (Q9H3R0 2-372 limits assumed): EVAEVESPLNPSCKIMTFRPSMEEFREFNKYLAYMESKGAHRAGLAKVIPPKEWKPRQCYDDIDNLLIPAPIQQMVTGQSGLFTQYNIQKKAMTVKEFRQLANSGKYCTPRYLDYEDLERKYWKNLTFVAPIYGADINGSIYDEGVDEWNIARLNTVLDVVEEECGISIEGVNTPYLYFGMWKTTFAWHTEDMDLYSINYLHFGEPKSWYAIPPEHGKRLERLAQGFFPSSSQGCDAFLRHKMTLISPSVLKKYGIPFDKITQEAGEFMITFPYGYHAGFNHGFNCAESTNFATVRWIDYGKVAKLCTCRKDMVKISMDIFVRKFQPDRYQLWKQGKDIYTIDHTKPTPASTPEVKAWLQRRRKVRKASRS
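System: N-terminal GST-fused human GASC-1 (KDM4C) fragment, residues 2-372 / Amount: 10 nM GST-KDM4C in enzyme reaction / Also added: H3K9me3 peptide with Fe(II)/2OG / Times: 30 min demethylation and 1 h detection at room temperature / Signal: LANCE TR-FRET / Read-out basis: Fall in 671/618 emission ratio as inhibition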
IDH1 mut inh: IDH1 R132H (human) inhibition; hit rate 0.18% among 70,000; IDH1 R132H reductase, diaphorase/resazurin fluorescence, 60 min; AID 624101; inhibition, % at 10 µM; O75874; in the data active = inhibition above about 34%; inconclusive = no clear call, values can overlap the other calls; inactive = below about 11%;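 also: 0% = DMSO and 100% = no enzyme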
Target sequence (O75874 whole entry R132H): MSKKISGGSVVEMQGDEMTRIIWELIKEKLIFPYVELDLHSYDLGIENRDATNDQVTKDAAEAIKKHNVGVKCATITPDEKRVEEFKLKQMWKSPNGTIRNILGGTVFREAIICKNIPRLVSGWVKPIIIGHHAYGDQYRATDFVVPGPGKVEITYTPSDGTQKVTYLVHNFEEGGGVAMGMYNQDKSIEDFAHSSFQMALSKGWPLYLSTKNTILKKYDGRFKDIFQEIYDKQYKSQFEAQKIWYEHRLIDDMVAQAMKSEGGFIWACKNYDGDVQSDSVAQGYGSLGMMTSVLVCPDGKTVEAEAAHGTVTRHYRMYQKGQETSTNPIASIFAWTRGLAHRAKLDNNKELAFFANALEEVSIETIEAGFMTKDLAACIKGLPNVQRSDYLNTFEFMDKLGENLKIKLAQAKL
T cruzi growth-2: inhibitors of T. cruzi proliferation; shares compounds with T cruzi growth-1; T. cruzi beta-gal in NIH3T3, GalScreen luminescence, 90 h; inhibition, % at 8.35 µM; hit rate 72% among 5,600; AID 651739;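 active = mean replicate inhibition above about 95% and at least 55% of replicates individually reaching it, limit read from the data; inconclusive = only one of the two criteria is met; inactive = neither criterion is met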
T cruzi growth-3: Trypanosoma cruzi proliferation inhibition; shares compounds with T cruzi growth-1; T. cruzi beta-gal in NIH3T3, GalScreen luminescence, 90 h; inhibition, % at 2.09 µM; hit rate 21% among 5,600; AID 651740;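 active = mean inhibition above about 95%, with at least 55% of replicates also reaching it, limit read from the data; inconclusive = meets just one of the two conditions; inactive = meets neither condition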;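 also: plate controls were neutral control median for no effect and positive control median for full effect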
NIH3T3 tox: cytotoxicity in mouse NIH/3T3 fibroblasts | shares compounds with T cruzi growth-1 | NIH/3T3 viability, CellTiter-Glo ATP luminescence, 90 h | cytotoxicity (signal decrease), % at 8.35 µM | hit rate 14% among 5,600 | AID 651742;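 active = mean signal decrease across replicates above about 35% based on untreated-well scatter, with enough replicates individually passing, limit read from the data; inconclusive = no rule stated though some were filed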;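 also: 0% = median of neutral control wells and 100% = median of positive control wells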
NIH3T3 tox 2: kills mouse NIH/3T3 fibroblasts; shares compounds with T cruzi growth-1; NIH/3T3 viability, CellTiter-Glo ATP luminescence, 90 h; inhibition, % at 24.9 µM; hit rate 56% among 5,600; AID 651744;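 active = mean loss of cell viability signal at or above a set limit, and enough replicates individually reaching it; inconclusive = meets only the mean limit or only the replicate share; inactive = meets neither condition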;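 also: 0% = median of neutral control wells and 100% = median of positive control wells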
Numbers without * were called inactive; u = inconclusive; x = not tested or not shown. The list is not random: actives were taken first. Their share in the collection is about 5.8%.

SMILES | Pf Dd2 growth | T cruzi growth-1 | GASC1 inh | IDH1 mut inh | T cruzi growth-2 | T cruzi growth-3 | NIH3T3 tox | NIH3T3 tox 2
O=C(c1ccc(F)cc1)N1CCCCN2[C@H](C1)[C@@H](c1ccc(/C=C/c3ccccc3)cc1)[C@@H]2CO | -18.0 | 98.8* | -0.7 | x | 108.9* | 78.7 | 33.1 | 31.7*
Cc1ccccc1-c1ccc([C@H]2[C@@H](CO)N3CCCCN(C(=O)Nc4ccccc4)C[C@H]23)cc1 | -20.4 | 34.5 | -2.3 | x | x | x | x | x
Cc1cccc(-c2ccc([C@@H]3[C@@H](CO)N4CCCCN(Cc5ccncc5)C[C@@H]34)cc2)c1 | 4.3 | 71.2 | 2.6 | x | x | x | x | x
C[C@@H]1CN([C@H](C)CO)C(=O)c2cccc(NC(=O)c3ccncc3)c2O[C@H]1CN(C)Cc1ccc2c(c1)OCO2 | -7.3 | 98.4* | -1.7 | 2.6 | 91.3 | 74.0 | 22.7 | 24.8
Cc1ccc(S(=O)(=O)NC[C@@H]2CC[C@H]3[C@H](CN3Cc3cc(-c4ccccc4)on3)O2)cc1 | 0.9 | x | x | x | x | x | x | x
COc1ccc(CNC(=O)C[C@@H]2C[C@H]3c4cc(N(C)C)ccc4O[C@H]3[C@@H](CO)O2)cc1 | 6.3 | -17.8 | 2.4 | -1.7 | x | x | x | x
C[C@@H]1CN([C@@H](C)CO)S(=O)(=O)c2ccc(-c3cccc(F)c3)cc2O[C@H]1CN(C)C(=O)Nc1cc(F)ccc1F | -43.6 | 114.9* | 8.1 | 2.8 | 101.1* | 63.0 | 50.5* | 57.0*
CCCNC(=O)N1C[C@@H](C)[C@H](OC)CN(C)C(=O)c2cc(NS(=O)(=O)CC(F)(F)F)ccc2OC[C@@H]1C | 21.6 | 32.0 | -1.9 | -0.1 | x | x | x | x
Cc1noc(C)c1S(=O)(=O)N(C)C[C@@H]1OCCCC[C@@H](C)Oc2ccc(NS(=O)(=O)c3ccc(Cl)cc3)cc2C(=O)N([C@H](C)CO)C[C@H]1C | -57.0 | 103.1* | -2.6 | 0.6 | 105.3* | 71.3 | 19.1 | 1.1
Cc1noc(C)c1NC(=O)N(C)C[C@@H]1OCCCC[C@H](C)Oc2ccc(NC(=O)c3ccncc3)cc2C(=O)N([C@@H](C)CO)C[C@H]1C | 32.8 | 24.1 | -13.9 | 5.3 | x | x | x | x
CC(=O)N(C)C[C@H]1Oc2cc(C#CCN(C)C)ccc2S(=O)(=O)N([C@H](C)CO)C[C@@H]1C | 21.1 | u | 0.2 | 2.1 | u | 91.1 | -1.4 | -9.7
CC(C)NC(=O)Nc1cccc2c1O[C@H](CN(C)C(=O)NC(C)C)[C@@H](C)CN([C@@H](C)CO)C2=O | 6.8 | 42.6 | 1.1 | -0.2 | x | x | x | x
COCC(=O)N1CC[C@@H]2[C@H]1c1cc(-c3ccc(F)cc3)ccc1N(C)[C@@H]2CO | 15.5 | 106.2 | 4.0 | x | x | x | x | x
CN(C)c1ccc2c(c1)[C@H]1C[C@H](CC(=O)NCc3ccc(Oc4ccccc4)cc3)O[C@@H](CO)[C@H]1O2 | -38.9 | 131.9* | 0.4 | -2.1 | 107.0* | 105.0* | -3.1 | u
COc1ccccc1-c1ccc2c(c1)[C@H]1[C@H](CCN1C(=O)C1CCCCC1)[C@@H](CO)N2 | -38.8 | -3.2 | -1.3 | x | x | x | x | x
C[C@H]1CN([C@@H](C)CO)S(=O)(=O)c2ccc(Br)cc2O[C@@H]1CN(C)Cc1cccc(F)c1 | -30.1 | u | 2.5 | x | 99.0* | 64.8 | 32.0 | 103.0*
COc1ccc(-c2ccc(C3[C@H]4CNC[C@@H]3N4S(=O)(=O)c3cccc(Cl)c3)cc2)cc1 (stereo partly specified) | -3.6 | x | 0.0 | x | x | x | x | x
C[C@H](CO)N1C[C@H](C)[C@H](CN(C)Cc2ccc(C(F)(F)F)cc2)Oc2c(NC(=O)Nc3cccc4ccccc34)cccc2C1=O | -39.3 | 111.0* | -3.0 | x | 102.8* | 73.4 | 33.7 | 29.9*
COc1ccc(NC(=O)Nc2ccc3c(c2)C(=O)N([C@@H](C)CO)C[C@H](C)[C@@H](CN(C)Cc2ccc4c(c2)OCO4)OCCCC[C@H](C)O3)cc1 | -58.3 | u | 0.0 | x | 102.9* | 78.1 | -4.7 | 104.8*
COc1cccc(-c2ccc3c(c2)[C@H]2[C@H](CCN2C(=O)c2cnccn2)[C@H](CO)N3)c1 | -11.7 | 74.5 | 4.8 | x | x | x | x | x
C[C@@H]1CN([C@@H](C)CO)S(=O)(=O)c2ccc(-c3ccccc3)cc2O[C@H]1CN(C)Cc1ccncc1 | -28.8 | u | -1.7 | 1.5 | x | x | x | x
C[C@@H]1CN([C@@H](C)CO)C(=O)c2cc(C#Cc3ccccn3)cnc2O[C@H]1CN(C)Cc1ccccc1 | -38.1 | 127.6* | 0.1 | -0.2 | 105.0* | 91.6 | 0.9 | 10.2
C[C@H]1CCCCO[C@H](CN(C)Cc2ccc(Cl)c(Cl)c2)[C@@H](C)CN([C@@H](C)CO)C(=O)c2cc(NC(=O)Nc3ccccc3)ccc2O1 | -60.7 | 68.9 | -2.1 | x | x | x | x | x
O=C(C[C@H]1CC[C@H]2[C@@H](COC[C@@H](O)CN2Cc2cccc(F)c2)O1)NCCc1ccncc1 | 1.5 | -11.8 | -0.9 | x | x | x | x | x
CO[C@H]1CN(C)C(=O)c2cc(NC(=O)NC3CCCCC3)ccc2OC[C@H](C)N(CCc2ccccc2)C[C@@H]1C | -33.8 | 86.0 | 2.0 | 0.9 | x | x | x | x
SMILES | Pf Dd2 growth | T cruzi growth-1 | GASC1 inh | IDH1 mut inh | T cruzi growth-2 | T cruzi growth-3 | NIH3T3 tox | NIH3T3 tox 2
C[C@H](CO)N1C[C@H](C)[C@@H](CN(C)C(=O)C2CCCCC2)OCCCC[C@H](C)Oc2ccc(NC(=O)Nc3ccc(C(F)(F)F)cc3)cc2C1=O | -28.2 | 120.2* | 0.2 | 2.2 | 97.4* | 109.9* | 4.3 | 18.5
O=C(C[C@H]1CC[C@H]2[C@@H](COC[C@@H](O)CN2Cc2ccc(Oc3ccccc3)cc2)O1)Nc1nccs1 | -33.4 | 152.3* | -3.9 | x | 101.8* | 17.5 | -4.5 | 17.2
CN1c2ccc(Br)cc2[C@H]2[C@H](CCN2C(=O)C2CCC2)[C@@H]1CO | -37.9 | x | 3.3 | x | x | x | x | x
COCC(=O)Nc1ccc2c(c1)[C@H]1C[C@H](CC(=O)NCc3ccccc3OC)O[C@@H](CO)[C@H]1O2 | 0.2 | 100.7* | 1.2 | -1.2 | 3.1 | -0.3 | -8.4 | -12.0
O=C(Nc1ccc(F)cc1)N1C[C@H]2[C@@H](c3ccccc31)[C@@H](CO)N2Cc1ccccc1Cl | -9.1 | u | -0.1 | x | 100.7* | 7.6 | -10.5 | -5.3
COc1ccc2c3c([nH]c2c1)[C@@H](CO)N(C(=O)Nc1ccc(F)cc1)CC31CCN(S(=O)(=O)c2cccc(C)c2)CC1 | -41.8 | x | -1.8 | x | x | x | x | x

Screening data as filed in PubChem BioAssay.
